To fix the notation:
B1: tRNA (parent)
chain: GUUCCGUUGGCGUAAUGGUAACGCGUCUCCCUCCUAAGGAGAAGACUGCGGGUUCGAGUCCCGUACGGAACG

Yeast fitness data for 167 variants are collected here from the RNAGym collection of RNA variant scans (doi:10.1126/science.aae0568).

Fewer inactive variants are shown than the library holds. A value given as a limit tells only on which side of the number the result lay.

The variants in the data set derive from B1. The data set can be described thus: yeast fitness relative to wild type (ratio to wild type); higher = fitter; tRNA-Arg(CCU), competitive growth, 37 C, YPD. The gist of the method:
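Genotype frequency changes were the basis for Darwinian fitness relative to wild type. The frequencies came from 100-nucleotide paired-end sequencing of gene amplicons from the start population and each end population of pooled yeast strains with tRNA-Arg(CCU) gene variants at the native locus. Competition ran in YPD at 37°C for 24 hours in six replicates, genotypes needed ≥ 100 starting reads, and estimates < 0.5 were set to 0.5.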
For U8C G44C, the yeast fitness was 0.911.

In the case of U8G C22G G25A G68A, the yeast fitness was at most 0.5.

As to U8G A36U, the yeast fitness was determined as 0.515.

As to U8C G50A C66A, the yeast fitness is at most 0.5.

As to U8C C30G A69C, the yeast fitness is at most 0.5.

With U8C C30U A37G, the yeast fitness is at most 0.5.

As to U8C G10C, the yeast fitness came out at 0.639.

For the variant U8C U26A A40U, the yeast fitness was 0.613.

For the variant U8C C27U A70G, the yeast fitness came out at 0.738.

For U8C G25C C29G, the yeast fitness is at most 0.5.

In the case of U8C G23C C29G A45U C66U, the yeast fitness was at most 0.5.

Take U8C U13A G51A: the yeast fitness stood at 0.53.

U8G C61A: the yeast fitness turned out to be 0.562.

For the variant U8C G23C C29G A43U G50A A65C, the yeast fitness is at most 0.5.

As for U8C G9A C34U G39C, the yeast fitness is at most 0.5.

On to U8G C31U C33G U47A G50U, for which the yeast fitness was 0.608.

For U8G C29U C31U U54G A65U G67A, the yeast fitness is at most 0.5.

As to U8G C22U A43G, the yeast fitness is at most 0.5.

On to U8C C31A G52C A65U, for which the yeast fitness is at most 0.5.

In the case of U8C U19C U54A, the yeast fitness was determined as 0.542.

As for U8G A42U A69C, the yeast fitness is 0.509.

As to U8C C31U G48C C55A C60G A69G, the yeast fitness is at most 0.5.

For the variant U8C G9A G17C G56C, the yeast fitness was found to be 0.532.

U8G C22U G23A C24G A43U: the yeast fitness is at most 0.5.

Turning to U8C G25A C29G C31A C62U, the yeast fitness was at most 0.5.

Consider U8G A42G, for which the yeast fitness came out at 0.58.

Consider U8G C30G C31U G39A, for which the yeast fitness came to 0.507.

As to U8C G23A C34A A42U C46A A57C G67C, the yeast fitness is at most 0.5.

Regarding U8C U19A, the yeast fitness amounted to 0.923.

Take U8C C29U G38C A40C: the yeast fitness is at most 0.5.

Regarding U8G C31U C66U, the yeast fitness was at most 0.5.

Consider U8G C24G C33U, for which the yeast fitness is at most 0.5.

For U8C C27G A42C C62G, the yeast fitness was at most 0.5.

On to U8C G44A G48A C49A U59A, for which the yeast fitness is 0.524.

For the variant U8C G39C, the yeast fitness is 0.67.

Take U8C G39A: the yeast fitness amounted to 0.874.

Regarding U8C G18U A21C G63A, the yeast fitness was at most 0.5.

For U8C G12C G63C, the yeast fitness amounted to 0.577.

With U8C C27U G41C C61G, the yeast fitness amounted to 0.551.

For U8G A14U G50A, the yeast fitness was at most 0.5.

For the variant U8C C27U C31A G68A, the yeast fitness is at most 0.5.

As for U8C C29A C34G A36G A40C U47A C62G G68A, the yeast fitness stood at 0.537.

With U8C G9C A21C C24G U32G G38A, the yeast fitness is at most 0.5.

For the variant U8G A14G C33U, the yeast fitness is at most 0.5.

As to U8C G23C C29G A45U, the yeast fitness is at most 0.5.

Take U8C G10A U19C G41A U47C: the yeast fitness was 0.537.

As to U8C C27A A36U A37U, the yeast fitness is at most 0.5.

Take U8C G56A: the yeast fitness was determined as 1.06.

Consider U8C G56U, for which the yeast fitness turned out to be 0.755.

On to U8C G23A, for which the yeast fitness amounted to 0.793.

In the case of U8C U54C, the yeast fitness was determined as 0.915.

Consider U8C C30U C31A C33G A42G C60A, for which the yeast fitness is at most 0.5.

In the case of U8C C31A G41A, the yeast fitness is at most 0.5.

As for U8C C24U A45G C46G C55G, the yeast fitness was at most 0.5.

As for U8C C27U U35A U59C, the yeast fitness was at most 0.5.

U8C C30U A57G: the yeast fitness is 0.533.

As for U8G A37G C55U, the yeast fitness was at most 0.5.

With U8G C31U A37G U54A C55A, the yeast fitness is at most 0.5.

Consider U8C G23C U26C C29G A45U, for which the yeast fitness is at most 0.5.

As for U8G G9A U19G U53C C60A, the yeast fitness was at most 0.5.

With U8C G50A A65C, the yeast fitness came to 0.603.

For U8G C33A C49U C66U, the yeast fitness came to 0.609.

Take U8G C33A C49U C66G: the yeast fitness was at most 0.5.

For U8C C34A A45C, the yeast fitness is at most 0.5.

In the case of U8G A37C U64A A70C, the yeast fitness is at most 0.5.

As for U8C C33G A43C, the yeast fitness is at most 0.5.

With U8C C27G A57C A70U, the yeast fitness is at most 0.5.

In the case of U8C G9A U59A A70G, the yeast fitness was at most 0.5.

On to U8G C46U C55A C66U, for which the yeast fitness is 0.524.

As to U8C G25C G38A G58A C60U, the yeast fitness was at most 0.5.

Regarding U8C G18A U35C U47C G50C, the yeast fitness was at most 0.5.

With U8G C24G G63C, the yeast fitness was at most 0.5.

As to U8G C24G G41A C49U, the yeast fitness is at most 0.5.

On to U8G C33U A57C U64C A70G, for which the yeast fitness worked out at 0.511.

With U8C C30G C33G A70U, the yeast fitness was found to be 0.571.

With U8C U32C G44A A69U, the yeast fitness was 0.724.

On to U8C G9A A20C, for which the yeast fitness was determined as 0.772.

For U8G C11A C30U A57U, the yeast fitness was 0.613.

Turning to U8C U28C, the yeast fitness came to 0.834.

For U8C G10A A40G A65G G67A, the yeast fitness is at most 0.5.

U8C G12A G18A A37C C55A C60G G63C: the yeast fitness is at most 0.5.

As to U8C C30A G39A U47A G63C, the yeast fitness was at most 0.5.

For U8C G23A C30G C61A G67A, the yeast fitness was at most 0.5.

Turning to U8C G44C G48A G51A, the yeast fitness came out at 0.674.

Turning to U8C U16C A20U C30U G39C A45G A69C, the yeast fitness is at most 0.5.

For the variant U8C C31G G48A U54C, the yeast fitness was at most 0.5.

In the case of U8C G23A C34A A42U C46A C55G A65G, the yeast fitness is at most 0.5.

With U8C G44A U53C A70U, the yeast fitness was at most 0.5.

For the variant U8C C29U A43G C66U, the yeast fitness is at most 0.5.

With U8G C46G A57U, the yeast fitness was at most 0.5.

For the variant U8C G12A G51A C66A, the yeast fitness is at most 0.5.

Take U8C G56A A69C: the yeast fitness turned out to be 0.836.

As for U8C G10A G23C C33U, the yeast fitness was determined as 0.611.

Consider U8C G10A C29G G56C, for which the yeast fitness was at most 0.5.

Consider U8G G9U C30A, for which the yeast fitness was at most 0.5.

Regarding U8C G10A U19C C34A C46U A65C, the yeast fitness is at most 0.5.

As to U8C G17A C34U C55G, the yeast fitness was at most 0.5.

Regarding U8G C24G G41A C49G C60A C62G A70C, the yeast fitness was at most 0.5.

U8C U13G C22U C49A A69C: the yeast fitness is at most 0.5.

U8C U26C: the yeast fitness worked out at 0.837.

With U8C U26G, the yeast fitness was determined as 0.959.

With U8C G17C C31A G68A, the yeast fitness is at most 0.5.

U8G C24A C30G A40G U47G: the yeast fitness is at most 0.5.

With U8G A20C A43U G67A, the yeast fitness was at most 0.5.

On to U8C G44C C46A, for which the yeast fitness is 0.769.

Turning to U8C U16G G25A A70G, the yeast fitness is at most 0.5.

With U8C C24G G67U, the yeast fitness is at most 0.5.

As for U8C G10C A21U G23C G56A C61A A65G, the yeast fitness was at most 0.5.

With U8C C49A, the yeast fitness is 0.704.

As for U8C C49U, the yeast fitness is 0.903.

Regarding U8G C11G U32A A70C, the yeast fitness came out at 0.599.

For the variant U8G C24A U35G C46G U53C U54G, the yeast fitness was at most 0.5.

On to U8G C22U G51C G58A, for which the yeast fitness is at most 0.5.

As for U8C C31G G50C G56C, the yeast fitness was at most 0.5.

As for U8G G9C A37U G50C, the yeast fitness is at most 0.5.

Turning to U8C C24G G25A A43G, the yeast fitness was at most 0.5.

For U8C U19A A40C G44C G48C, the yeast fitness is at most 0.5.

Consider U8C C29U G39C A40U, for which the yeast fitness is at most 0.5.

Regarding U8G C11A C27U A37G G39C C49G, the yeast fitness is at most 0.5.

Consider U8C U16A U19A C22U, for which the yeast fitness amounted to 0.536.

As for U8C G25A, the yeast fitness is 0.931.

With U8G C29G C66A, the yeast fitness was at most 0.5.

As for U8C G25A A37G A40G, the yeast fitness is at most 0.5.

U8C G17A A40U G48A: the yeast fitness was at most 0.5.

Turning to U8C G23A C29U A45U, the yeast fitness stood at 0.632.

Regarding U8G C30U C31G G39A A45U G52A, the yeast fitness came out at 0.567.

Regarding U8C C62U, the yeast fitness stood at 0.881.

In the case of U8C C27U C49U G52A C60A, the yeast fitness was at most 0.5.

Take U8C G10A C11G G12C C29G: the yeast fitness is at most 0.5.

Regarding U8C G17C C22U C34A, the yeast fitness is at most 0.5.

For the variant U8C G9A, the yeast fitness was 0.894.

For the variant U8C G9C, the yeast fitness is 0.695.

In the case of U8C G9A G41C A69U, the yeast fitness was at most 0.5.

Consider U8C C30U C31A C33G C60A, for which the yeast fitness was determined as 0.586.

With U8C U13C A14C C30U A42G G50C C55U, the yeast fitness was determined as 0.671.

Regarding U8C G48C, the yeast fitness worked out at 0.843.

For U8C U16C A70U, the yeast fitness was determined as 0.577.

For U8G A20U U53G C66G A70G, the yeast fitness is at most 0.5.

Take U8C U19A C24U G38A U54C C66A: the yeast fitness was at most 0.5.

As for U8C C33G C34G C46U, the yeast fitness is at most 0.5.

As to U8C C31U A43U G48A U53A, the yeast fitness is at most 0.5.

For the variant U8C G52C, the yeast fitness is 0.639.

For the variant U8G C30G C33G C61A A69U, the yeast fitness was at most 0.5.

Consider U8G C27U C31U C33A G67C, for which the yeast fitness was at most 0.5.

Regarding U8C C29U U35G, the yeast fitness was at most 0.5.

In the case of U8C U59A C66A, the yeast fitness was at most 0.5.

Consider U8G A15C G18C C49U U64A A69U, for which the yeast fitness was at most 0.5.

On to U8C C30G C49A G67A G68A, for which the yeast fitness was at most 0.5.

As for U8C G18A C27G C34A U47A, the yeast fitness was at most 0.5.

As for U8C C27U C66U A69U, the yeast fitness is at most 0.5.

U8C G12A A21U A70U: the yeast fitness is at most 0.5.

For U8G C22U C62U, the yeast fitness came to 0.529.

Turning to U8G A21U C29U G68C, the yeast fitness was at most 0.5.

Turning to U8C U19C C55G, the yeast fitness is at most 0.5.

Consider U8C U19C C55U, for which the yeast fitness is at most 0.5.

U8C U16A: the yeast fitness came out at 0.934.

Consider U8C U19A A37G, for which the yeast fitness was determined as 0.559.

Turning to U8C G18A C24A A37G A57G A69G, the yeast fitness was at most 0.5.

On to U8G A36C U53C A69G, for which the yeast fitness is at most 0.5.

On to U8C C55A C61G, for which the yeast fitness is at most 0.5.

In the case of U8C U32C C46A C55A, the yeast fitness amounted to 0.625.

Take U8C C29A C34G A36G A40C U47A: the yeast fitness was at most 0.5.

For the variant U8C G12C U26G, the yeast fitness is at most 0.5.

In the case of U8C G18C C33U A65C A69C, the yeast fitness was determined as 0.549.

As for U8C G18A C27U, the yeast fitness came to 0.531.

Regarding U8C G10A U16A A65G, the yeast fitness was determined as 0.605.

For U8C U16G G41C, the yeast fitness is at most 0.5.
